Experimental data: ChEMBL document CHEMBL1140424, “Charge dependence of cellular uptake and selective antitumor activity of porphyrazines” (J Med Chem, 2005); call rule not given here

Key:
[1] = test system: WI-38 VA13; test: Decrease in viability of WI-38 VA13 cells at 100 uM for 72 hrs; type: cell-based; details: human, wi-38 va13, 72 h
How it was run: (§1)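 Cells were grown to 70% confluence and treated in the dark with pz (12.5, 25, 50, 100 µM) or DMSO vehicle for 72 h. MTT (200 µg) was added for 5 h at 37 °C, solubilised in DMSO, and absorbance read at 540 nm. Viability is relative to DMSO control. Four plates per experiment, at least three experiments, normalised and averaged (≥12 values per condition).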

[2] = test system: A549; test: Cytotoxicity against A549 tumor cells at 12.5 to 100 uM by MTT assay; type: functional, cell-based; details: Homo sapiens; how it was run: as §1
[3] = test system: A549; test: Decrease in viability of A549 cells at 50 uM for 72 hrs; type: cell-based; details: human, a549, 72 h; how it was run: as §1
[4] = test system: WI-38 VA13; test: Cytotoxicity against human fibroblast-like cell line of embryonic origin WI-38 VA13 at 12.5 to 100 uM by MTT assay; type: functional, cell-based; how it was run: as §1
[5] = test system: WI-38 VA13; test: Decrease in viability of WI-38 VA13 cells at 50 uM for 72 hrs; type: cell-based; details: human, wi-38 va13, 72 h; how it was run: as §1
[6] = test system: A549; test: Decrease in viability of A549 cells at 100 uM for 72 hrs; type: cell-based; details: human, a549, 72 h; how it was run: as §1
[7] = test system: A549; test: Cellular uptake in A549 cells using false-white single-photon confocal microscopy at 3.1 uM; type: ADME, cell-based; details: human, a549, 3.1 µM
How it was run: (§2)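 Cells on glass coverslips grown at 37 °C, 5% CO2 to 60–80% confluence, then treated with pz (50, 25, 12.5, 6.2, 3.1 µM; DMSO stock) in the dark for 24 h. Washed twice with PBS and imaged live in PBS at room temperature. Single-photon excitation at 488 nm, long-pass 505-nm emission filter. Gain set to remove autofluorescence in DMSO-treated controls.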

[8] = test system: A549; test: Colocalization experiment with mitotracker green in A549 cells at 100 uM for 24 hrs by false-white two-photon confocal microscopy; details: human, a549, 24 h
[9] = test system: A549; test: Cellular uptake in A549 cells using false-white single-photon confocal microscopy; type: ADME, cell-based; details: human; how it was run: as §2
[10] = test system: A549; test: Colocalization experiment with LysoTracker green in A549 cells at 100 uM for 24 hrs by false-white two-photon confocal microscopy; details: human, a549, 24 h
[11] = test system: A549; test: Decrease in viability of A549 cells at 25 uM for 72 hrs; type: cell-based; details: human, a549, 72 h; how it was run: as §1
[12] = test system: WI-38 VA13; test: Percentage increase in growth of WI-38 VA13 cells at 12.5 uM for 72 hrs; type: cell-based; details: human, wi-38 va13, 72 h; how it was run: as §1
[13] = test system: A549; test: Percentage increase in growth of A549 tumor cells at 12.5 uM for 72 hrs; type: cell-based; details: human, a549, 72 h; how it was run: as §1
[14] = test system: WI-38 VA13; test: Percentage growth of WI-38 VA13 cells at 25 uM for 72 hrs; type: cell-based; details: human, wi-38 va13, 72 h; how it was run: as §1

Compound	Activity [1]	Activity [2]	Activity [3]	Activity [4]	Activity [5]	Activity [6]	Activity [7]	Activity [8]	Activity [9]	Activity [10]	Activity [11]	Activity [12]	Activity [13]	Activity [14]
CC(C)Oc1ccc(OC(C)C)c2c1-c1nc3nc([nH]c4nc(nc5[nH]c(nc-2n1)c(SCCOCC[n+]1ccccc1)c5SCCOCC[n+]1ccccc1)-c1c(OC(C)C)ccc(OC(C)C)c1-4)C(SCCOCC[n+]1ccccc1)=C3SCCOCC[n+]1ccccc1	70%	Toxic	10%	Toxic	20%	70%	–	–	–	–	–	–	–	–
CC(C)Oc1ccc(OC(C)C)c2c1-c1nc3nc(nc4[nH]c(nc5[nH]c(nc-2n1)c(SCCOCCOCCO)c5SCCOCCOCCO)c1c(OC(C)C)ccc(OC(C)C)c41)C(SCCOCCOCCO)=C3SCCOCCOCCO	–	Toxic	40%	Toxic	–	–	Active	Active	Active	Not Active	–	–	–	–
CC(C)Oc1ccc(OC(C)C)c2c1-c1nc3nc([nH]c4nc(nc5[nH]c(nc-2n1)c(SCCCC(=O)O)c5SCCCC(=O)O)-c1c(OC(C)C)ccc(OC(C)C)c1-4)C(SCCCC(=O)O)=C3SCCCC(=O)O	–	–	80%	–	10%	80%	–	–	–	–	40%	10%	10%	10%
